The record followed here is PMC6404779 (Nature medicine, 2018).

A word on the pIC50: it is the IC50 on a negative log10 scale, so that one unit is a factor of ten.

Molecules are shown by their SMILES. pIC50: −log10 of the molar value.

Series [1] has as its system A375 cells with overexpression of BRAF V600E. As to the kind of experiment: A375 xenograft with doxycycline-induced BRAF V600E overexpression. It is filed as in vivo, nude mice. The note with it: vemurafenib 75mg/kg BID, PLX8394 50mg/kg BID. The essentials:
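A375 cells carrying a retroviral tet-regulated BRAF V600E or NRAS Q61K construct (kept in 50 ug/ml hygromycin and 0.2 ug/ml puromycin). 5 million cells were injected s.c. into nude mice fed doxycycline food. At 100 mm3, mice stayed on doxycycline food and received vehicle, reference RAF inhibitor 75 mg/kg BID or test compound 50 mg/kg BID. Tumour size was tracked (n=5; mean±s.d.; two-tailed unpaired t-test).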

Series [2] concerns RAS-dependent ARAF homo-or heterodimers. The series can be described thus: RAF dimer immunoprecipitation in 293H. It is filed as cell-based. Particulars: 1hr.
Series [3] concerns HeLa cells (WT RAS and RAF) with BRAF overexpression. The series can be described thus: ERK signaling in HeLa cells stably expressing RAF. It is filed as cell-based. The note with it: 1hr.
Series [4] concerns WT RAF driven by either WT or mutant RAS (A549, SK-MEL-285, BEAS-2B and melanocytes). The series can be described thus: ERK signaling in a panel of cell lines, 1 hour. Type of series: cell-based. The method in brief: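 Cells cultured as follows: SK-MEL-285 in RPMI with 10% FBS; BEAS-2B in BEBM medium; primary melanocytes in Dermal cell basal medium with melanocyte growth kit; A549 in DMEM with glutamine, antibiotics and 10% FBS. Pathway status read by Western blot for p-MEK1/2, p-ERK1/2, MEK1/2 and ERK1/2 (primary 1:1,000; HRP secondary 1:5,000). Cellular experiments repeated at least three times.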

Series [5] deals with RAF-null MEFs expressing BRAF. The series can be described thus: ERK signaling in RAF-null MEFs expressing one RAF isoform. Type of series: cell-based, Mouse. The note with it: 1hr. The method in brief:
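RAF-less MEFs came from Araflox/lox;Braflox/lox;Craflox/lox;RERT ert/ert MEFs. Doxycycline-inducible wild-type ARAF, BRAF or CRAF was transduced retrovirally without 4-OHT and selected with puromycin/hygromycin. Cells were then infected with Adeno-Cre (MOI 100) and cultured in 1 uM 4-OHT plus 50 ng/ml doxycycline. GFP-positive cells were sorted after 2 weeks. Loss of endogenous RAF and induced expression were confirmed by genomic PCR and Western blot.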

The next series has as its system p61 WT BRAF dimers. As to the kind of experiment: ERK signaling in SKBR3 cells ectopically expressing RAF proteins. Type of series: cell-based. The note with it: 1hr. The essentials:
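SKBR3 cells (DMEM/F12 + 10% FBS) were transfected the day after seeding (Lipofectamine 2000, DNA:lipid 1:3) with plasmids for the indicated RAF proteins or empty pcDNA3. After 24 h, RAF-transfected cells got 1 uM lapatinib to suppress endogenous RAF activity; vector cells got DMSO. Test compound was then added at increasing doses for 1 hr. Protein expression and phosphorylation were read by Western blot; 3–4 independent repeats.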

The next series deals with BRAF G466V PDX tumors. As to the kind of experiment: Colorectal cancer PDX model. Type of series: in vivo, NSG mice. The note with it: Cetuximab 50 mg/kg IP twice weekly, vemurafenib 75 mg/kg BID, PLX8394 50 mg/kg BID.
A short description of series [6]: Tolerability in nude mice. It is filed as in vivo. Particulars: doses up to 100mg/kg daily.
The subject of series [7] is Class 2 BRAF mutant homodimers. As to the kind of experiment: RAF dimer immunoprecipitation in 293H cells. Particulars: 1hr, increasing doses. Type of series: cell-based.
The next series concerns A375 Xenograft tumors. The series can be described thus: ERK pathway inhibition in A375 xenograft tumors after a single dose. It is filed as in vivo, Mice. The note with it: single dose of 50mg/kg.
The subject of series [8] is NRAS Q61R activation of WT RAF dimers (SK-MEL-2). As to the kind of experiment: p-ERK Western blot, 1 hr drug treatment. Type of series: cell-based. Particulars: Homo sapiens, SK-MEL-2, read-out: IC50 for p-ERK in SK-MEL-2 cells. The essentials:
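SK-MEL-2 (RPMI, 10% FBS) or primary keratinocytes (Dermal Cell Basal Medium + keratinocyte growth kit) were exposed 1 hr to 0–30,000 nM compound (nine points, 10 to 30,000 nM). Lysates were Western blotted, and p-ERK/total ERK was quantified by densitometry and normalized to untreated cells. IC50 is the concentration giving 50% inhibition on the response curve; n=4, mean±s.d.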
For orientation: In western blotting, separated proteins are transferred to a membrane and probed.

Series [9] in a line: PLX8394 concentration in tumor samples. It is filed as in vivo, Mice. The note with it: single dose of 50mg/kg (i.p.), A375 xenograft tumor tissue. The essentials: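 Melanoma xenograft tumours were collected at several time points after a single 50 mg/kg dose. Fresh tissue (50–150 mg) was snap-frozen in an ethanol–dry ice bath, homogenised and protein-precipitated. Samples were quantified by LC-MS/MS with an internal standard and a 15–50000 ng/mL calibration range. Standards were made by spiking untreated homogenate, and QC samples spanned the range.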

The test system of series [10] is Class 3 BRAF mutant heterodimers. As to the kind of experiment: RAF dimer immunoprecipitation in 293H cells. Type of series: cell-based. Particulars: 1hr, increasing doses.

For `O=C(c1c(F)ccc(NS(=O)(=O)N2CC[C@@H](F)C2)c1F)c1c[nH]c2ncc(-c3cnc(C4CC4)nc3)cc12` [PLX8394], the “response of ERK signaling and tumor growth, BRAF V600E amplified” value in series [1] is reported as “sensitive”. Also, in series [2], the “disruption of ARAF homo- or heterodimers” value was “didn’t disrupt”. In [3], the “effect on ERK signaling, BRAF overexpression” value was “sensitized ERK signaling to inhibition”. In addition, in [4], the “effect on ERK signaling in cells with WT RAF” value is recorded as “almost no effect on ERK signaling or caused slight activation”. The “effect on ERK signaling, cells expressing only BRAF” value in [5] was “inhibited”. In the series with p61 WT BRAF dimers, the “doses required to inhibit p61 WT BRAF dimers” value was 300 to 1000 nM. Further, the “response of ERK signaling and tumor growth” value in the series on BRAF G466V PDX tumors was “insensitive”. Further, in [6], the tolerability result is recorded as “well tolerated”. Besides, the “disruption of Class 2 BRAF mutant homodimers” value in series [7] is given as “disrupts”. For the same compound, in the series with A375 Xenograft tumors, the “time of maximum inhibition of signaling after dosing” value was 2 to 7 h and the “time of return of signaling to baseline” value was at most 24 h. In addition, the pIC50 in series [8] was under 4.70. Besides, the “time of highest drug concentrations in melanoma xenografts” value in [9] stood at 7 h. Further, the “disruption of Class 3 BRAF mutant heterodimers” value in series [10] is reported as “disrupts”.
